Active and inactive are the calls of the source. How the calls were made is not given here. Peptide text beside a SMILES is read from it. * marks the point of attachment. NH(4-amidinobenzyl) = N=C(N)c1ccc(CN*)cc1
How the values were obtained:
[1] = target: T1, Proprotein convertase subtilisin/kexin type 6 (Homo sapiens, UniProt P29122); assay: Inhibition of recombinant human PACE4 expressed in drosophila S2 cells using pyrGlu-Arg-Thr-Lys-Arg-7-amido-4-methylcoumarin as substrate after 60 mins by spectrofluorometry method; type: cell-based
T1 sequence (P29122 whole entry): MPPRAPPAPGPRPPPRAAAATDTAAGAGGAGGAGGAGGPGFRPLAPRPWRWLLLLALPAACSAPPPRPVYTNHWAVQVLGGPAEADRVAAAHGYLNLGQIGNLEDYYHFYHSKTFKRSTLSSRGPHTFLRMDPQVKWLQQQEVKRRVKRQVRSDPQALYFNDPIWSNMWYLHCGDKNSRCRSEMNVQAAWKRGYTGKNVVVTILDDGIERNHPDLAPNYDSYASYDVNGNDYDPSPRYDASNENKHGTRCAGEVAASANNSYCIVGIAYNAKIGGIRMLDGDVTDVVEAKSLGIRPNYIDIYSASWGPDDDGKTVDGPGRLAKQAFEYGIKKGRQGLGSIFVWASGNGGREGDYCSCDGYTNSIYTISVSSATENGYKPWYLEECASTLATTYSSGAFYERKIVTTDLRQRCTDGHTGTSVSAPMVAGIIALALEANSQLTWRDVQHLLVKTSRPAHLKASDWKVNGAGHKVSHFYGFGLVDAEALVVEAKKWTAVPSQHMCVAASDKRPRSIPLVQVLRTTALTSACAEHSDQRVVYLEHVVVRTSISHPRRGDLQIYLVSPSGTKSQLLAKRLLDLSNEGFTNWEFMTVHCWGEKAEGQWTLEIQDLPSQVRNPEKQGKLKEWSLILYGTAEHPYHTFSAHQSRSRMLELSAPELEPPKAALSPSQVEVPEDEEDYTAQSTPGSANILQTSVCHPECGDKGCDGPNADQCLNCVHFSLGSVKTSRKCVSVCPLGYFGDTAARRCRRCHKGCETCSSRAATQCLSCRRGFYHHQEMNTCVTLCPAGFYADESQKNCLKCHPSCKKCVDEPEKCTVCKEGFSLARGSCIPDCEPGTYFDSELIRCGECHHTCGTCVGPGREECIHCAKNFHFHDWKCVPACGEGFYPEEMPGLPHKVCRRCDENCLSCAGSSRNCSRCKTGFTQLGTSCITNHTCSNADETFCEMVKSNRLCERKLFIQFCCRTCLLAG
Outline: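 Human recombinant purified PACE4 at 2 units/100 µL (20.18 nM), in 20 mM BisTris pH 6.5, 1 mM CaCl2, 1.8 mg/mL BSA. Substrate 100 µM, KM 4.035 µM. Inhibitor 1 nM to 10 µM; 60 min at 37°C. Fluorescence ex 370 / em 460 nm. Ki by Morrison tight-binding equation; three independent experiments, mean ± SD.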

[2] = target: Furin (Homo sapiens, UniProt P09958); assay: Inhibition of recombinant human furin expressed in drosophila S2 cells using pyrGlu-Arg-Thr-Lys-Arg-7-amido-4-methylcoumarin as substrate after 60 mins by spectrofluorometry method; type: cell-based
Outline: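 Human recombinant purified furin at 2 units/100 µL (0.54 nM), in 100 mM HEPES pH 7.5, 1 mM CaCl2, 1 mM β-mercaptoethanol, 1.8 mg/mL BSA. His-containing peptides run instead in 20 mM BisTris pH 6.5 with the same additives. Substrate 100 µM, KM 5.04 µM. Inhibitor 1 nM to 10 µM; 60 min at 37°C. Fluorescence ex 370 / em 460 nm. Ki by Morrison equation; triplicate experiments, mean ± SD.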

[3] = species: Homo sapiens; assay: Selectivity index, ratio of Ki for recombinant human furin expressed in drosophila S2 cells to Ki for recombinant human PACE4 expressed in drosophila S2 cells; type: cell-based
Outline: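 Ratio Ki(furin)/Ki(PACE4). […] PACE4 buffer was BisTris pH 6.5; furin buffer was HEPES pH 7.5, or BisTris pH 6.5 for His peptides. Ki fitted by Morrison equation from three independent experiments.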

[4] = test system: DU-145; assay: Antiproliferative activity against human DU145 cells assessed as reduction in metabolic activity at 25 to 100 uM after 72 hrs by MTT assay; type: functional, cell-based
Outline: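 First-pass MTT screen of each library peptide on DU145 cells (RPMI 1640, 5% FBS, 1500 cells/well, poly-L-lysine plates). Peptides added 24 h after seeding at 25, 50 and 100 µM in fresh serum medium for 72 h. MTT 1 mg/mL for 4 h; 2-propanol HCl solubilisation. Activity normalised to water vehicle. Mean ± SEM of at least two independent experiments.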

Sequence of Furin (P09958 whole entry): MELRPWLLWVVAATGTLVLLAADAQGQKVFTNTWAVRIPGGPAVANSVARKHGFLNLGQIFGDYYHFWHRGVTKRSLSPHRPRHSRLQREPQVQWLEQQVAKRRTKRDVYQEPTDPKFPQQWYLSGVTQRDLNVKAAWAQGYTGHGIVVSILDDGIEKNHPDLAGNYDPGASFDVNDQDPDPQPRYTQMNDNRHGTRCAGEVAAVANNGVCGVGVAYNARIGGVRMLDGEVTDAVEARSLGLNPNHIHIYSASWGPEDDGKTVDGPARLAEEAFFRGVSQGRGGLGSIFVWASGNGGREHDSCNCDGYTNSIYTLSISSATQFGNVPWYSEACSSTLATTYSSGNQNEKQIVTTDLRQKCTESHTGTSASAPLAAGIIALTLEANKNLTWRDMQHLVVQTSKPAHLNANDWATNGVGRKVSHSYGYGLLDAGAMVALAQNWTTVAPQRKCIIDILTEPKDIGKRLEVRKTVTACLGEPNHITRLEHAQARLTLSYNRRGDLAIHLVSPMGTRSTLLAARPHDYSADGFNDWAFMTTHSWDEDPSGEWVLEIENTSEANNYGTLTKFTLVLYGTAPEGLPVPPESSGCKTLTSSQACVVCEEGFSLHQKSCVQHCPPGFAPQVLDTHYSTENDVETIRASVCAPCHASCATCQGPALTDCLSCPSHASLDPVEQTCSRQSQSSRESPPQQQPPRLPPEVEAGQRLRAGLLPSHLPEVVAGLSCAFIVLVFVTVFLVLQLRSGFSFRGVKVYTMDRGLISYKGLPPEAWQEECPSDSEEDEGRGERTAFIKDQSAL

`CC(=O)N[C@@H](CC(C)C)C(=O)N[C@@H](CC(C)C)C(=O)N[C@@H](CO)C(=O)N[C@@H](CC(C)C)C(=O)N[C@@H](CCCNC(=N)N)C(=O)N[C@H](C(=O)N[C@@H](CCCCN)C(=O)NCc1ccc(C(=N)N)cc1)C(C)C` (Ac-LLSLRVK-{NH(4-amidinobenzyl)}) showed a Ki [1] of 36 nM, a Ki [2] of 15 nM and a Ratio Ki [3] of 0.4. For the same compound, the Activity [4] was “inactive”.

With `CC(=O)N[C@@H](CC(C)C)C(=O)N[C@@H](CC(C)C)C(=O)N[C@H](C(=O)N[C@@H](CC(C)C)C(=O)N[C@@H](CCCNC(=N)N)C(=O)N[C@H](C(=O)N[C@@H](CCCCN)C(=O)NCc1ccc(C(=N)N)cc1)C(C)C)[C@@H](C)O` (Ac-LLTLRVK-{NH(4-amidinobenzyl)}) the Ki [1] was 39 nM, the Ki [2] was 18 nM and the Ratio Ki [3] was 0.5. For the same compound, the Activity [4] was “inactive”.

With `CC(=O)N[C@@H](CC(C)C)C(=O)N[C@@H](CC(C)C)C(=O)N[C@H](C(=O)N[C@@H](CC(C)C)C(=O)N[C@@H](CCCNC(=N)N)C(=O)N[C@H](C(=O)N[C@@H](CCCCN)C(=O)NCc1ccc(C(=N)N)cc1)C(C)C)C(C)C` (Ac-LLVLRVK-{NH(4-amidinobenzyl)}) the Ki [1] was 4 nM, the Ki [2] was 3 nM and the Ratio Ki [3] was 0.8. The Activity [4] was “inactive”.

In the case of `CC(=O)N[C@@H](CC(C)C)C(=O)N[C@@H](CC(C)C)C(=O)N[C@@H](Cc1c[nH]c2ccccc12)C(=O)N[C@@H](CC(C)C)C(=O)N[C@@H](CCCNC(=N)N)C(=O)N[C@H](C(=O)N[C@@H](CCCCN)C(=O)NCc1ccc(C(=N)N)cc1)C(C)C` (Ac-LLWLRVK-{NH(4-amidinobenzyl)}), the Ki [1] is reported as 44 nM, the Ki [2] is reported as 36 nM and the Ratio Ki [3] is reported as 0.8. For the same compound, the Activity [4] was “inactive”.

Compound `CSCC[C@H](NC(=O)[C@H](CC(C)C)NC(C)=O)C(=O)N[C@@H](CC(C)C)C(=O)N[C@@H](CC(C)C)C(=O)N[C@@H](CCCNC(=N)N)C(=O)N[C@H](C(=O)N[C@@H](CCCCN)C(=O)NCc1ccc(C(=N)N)cc1)C(C)C` (Ac-LMLLRVK-{NH(4-amidinobenzyl)}) has a Ki [1] of 5 nM, a Ki [2] of 3 nM and a Ratio Ki [3] of 0.6. For the same compound, the Activity [4] was “inactive”.

Compound `CC(=O)N[C@@H](CC(C)C)C(=O)N[C@@H](CC(N)=O)C(=O)N[C@@H](CC(C)C)C(=O)N[C@@H](CC(C)C)C(=O)N[C@@H](CCCNC(=N)N)C(=O)N[C@H](C(=O)N[C@@H](CCCCN)C(=O)NCc1ccc(C(=N)N)cc1)C(C)C` (Ac-LNLLRVK-{NH(4-amidinobenzyl)}) has a Ki [1] of 4 nM, a Ki [2] of 1 nM and a Ratio Ki [3] of 0.3. For the same compound, the Activity [4] was “inactive”.

For `CC(=O)N[C@@H](CC(C)C)C(=O)N1CCC[C@H]1C(=O)N[C@@H](CC(C)C)C(=O)N[C@@H](CC(C)C)C(=O)N[C@@H](CCCNC(=N)N)C(=O)N[C@H](C(=O)N[C@@H](CCCCN)C(=O)NCc1ccc(C(=N)N)cc1)C(C)C` (Ac-LPLLRVK-{NH(4-amidinobenzyl)}), the Ki [1] was 1 nM, the Ki [2] was 1.5 nM and the Ratio Ki [3] was 1.5. For the same compound, the Activity [4] was “inactive”.

Work on `CC(=O)N[C@@H](CC(C)C)C(=O)N[C@@H](CCC(N)=O)C(=O)N[C@@H](CC(C)C)C(=O)N[C@@H](CC(C)C)C(=O)N[C@@H](CCCNC(=N)N)C(=O)N[C@H](C(=O)N[C@@H](CCCCN)C(=O)NCc1ccc(C(=N)N)cc1)C(C)C` (Ac-LQLLRVK-{NH(4-amidinobenzyl)}) yielded a Ki [1] of 3 nM, a Ki [2] of 2.3 nM and a Ratio Ki [3] of 0.8. The Activity [4] was “inactive”.

For `CC(=O)N[C@@H](CC(C)C)C(=O)N[C@@H](CCCNC(=N)N)C(=O)N[C@@H](CC(C)C)C(=O)N[C@@H](CC(C)C)C(=O)N[C@@H](CCCNC(=N)N)C(=O)N[C@H](C(=O)N[C@@H](CCCCN)C(=O)NCc1ccc(C(=N)N)cc1)C(C)C` (Ac-LRLLRVK-{NH(4-amidinobenzyl)}), the Ki [1] was 0.4 nM, the Ki [2] was 0.5 nM and the Ratio Ki [3] was 1.3. For the same compound, the Activity [4] was “inactive”.

`CC(=O)N[C@@H](CC(C)C)C(=O)N[C@@H](CO)C(=O)N[C@@H](CC(C)C)C(=O)N[C@@H](CC(C)C)C(=O)N[C@@H](CCCNC(=N)N)C(=O)N[C@H](C(=O)N[C@@H](CCCCN)C(=O)NCc1ccc(C(=N)N)cc1)C(C)C` (Ac-LSLLRVK-{NH(4-amidinobenzyl)}) gave a Ki [1] of 2 nM, a Ki [2] of 2.6 nM and a Ratio Ki [3] of 1.3. For the same compound, the Activity [4] was “inactive”.

From ChEMBL document CHEMBL4049407, “Positional Scanning Identifies the Molecular Determinants of a High Affinity Multi-Leucine Inhibitor for Furin and PACE4” (J Med Chem, 2017)
